Source: ChEMBL document CHEMBL4316633, “The Antiangiogenic Activity of Naturally Occurring and Synthetic Homoisoflavonoids from the Hyacinthaceae ( sensu APGII)” (J Nat Prod, 2019)
The source made the active and inactive calls. The calls are words filed in the database; no cut-off is given here.

Experiments:
[1] = Antiproliferative activity against HREC assessed as reduction in cell number incubated for 44 hrs by alamar blue based fluorescence assay; type: functional; conditions: Homo sapiens
[2] = Cytotoxicity against human Y79 cells assessed as reduction in cell number incubated for 44 hrs by alamar blue based fluorescence assay
[3] = Cytotoxicity against human 92-1 cells assessed as reduction in cell number incubated for 44 hrs by alamar blue based fluorescence assay
[4] = Antiproliferative activity against HUVEC assessed as reduction in cell number incubated for 44 hrs by alamar blue based fluorescence assay; conditions: human, HUVEC cells
Method in brief: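 Primary endothelial cells (HRECs, HUVECs; passage 5–8) in EGM-2; 2,500 cells seeded, 24 h at 37°C, 5% CO2, then compounds 0.5 nM–500 μM for 44 h. alamarBlue added 4 h, fluorescence ex 560/em 590 nm.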

[5] = Antiproliferative activity against human ARPE19 assessed as reduction in cell number incubated for 44 hrs by alamar blue based fluorescence assay; conditions: ARPE-19 cells
[6] = species on record: Homo sapiens; experiment: Antiangiogenic activity against HREC assessed as reduction in tube formation incubated for 8 hrs by matrigel based tube formation assay; type: functional
Method in brief: (§1)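 HRECs (passage 5–8), 15,000 cells in EGM-2 medium, plated on Matrigel basement membrane coat with DMSO vehicle or graded compound concentrations; SH-11037 as positive control. Images taken after 8 h; tubule length quantified by Angiogenesis Analyzer macros and expressed relative to DMSO control. Mean ± SEM, n=3–6 wells, duplicate experiments; one-way ANOVA with Dunnett's test.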

[7] = species on record: Homo sapiens; experiment: Antiangiogenic activity against HREC assessed as reduction in tube formation at 0.05 to 0.5 uM incubated for 8 hrs by matrigel based tube formation assay; type: functional; method in brief: as §1
[8] = species on record: Homo sapiens; experiment: Antiangiogenic activity against HREC assessed as reduction in tube formation at 0.01 to 0.1 uM incubated for 8 hrs by matrigel based tube formation assay; type: functional; method in brief: as §1
[9] = species on record: Homo sapiens; experiment: Antiangiogenic activity against HREC assessed as reduction in tube formation at 0.01 to 0.1 nM incubated for 8 hrs by matrigel based tube formation assay; type: functional; method in brief: as §1

SMILES	GI50 [1]	GI50 at 44 h [2]	GI50 at 44 h [3]	GI50 at 44 h [4]	GI50 at 44 h [5]	inhibition [6]	inhibition [7]	inhibition [8]	inhibition [9]
COc1cc2c(cc1O)C[C@]21COc2cc(O)cc(O)c2C1=O	> 100 µM	> 100 µM	> 100 µM	> 100 µM	–	–	–	–	–
COc1cc(O)c2c(c1)OC[C@]1(Cc3c1cc(OC)c(OC)c3O)C2=O	> 100 µM	> 100 µM	> 100 µM	> 100 µM	–	–	–	–	–
COc1cc(OC(C)=O)cc2c1C(=O)/C(=C/c1ccc(OC(C)=O)cc1)CO2	96 µM	> 100 µM	> 100 µM	43 µM	–	–	–	–	–
COc1ccc(/C=C2\COc3cc(O)c(O)c(O)c3C2=O)cc1O	17 µM	23 µM	> 100 µM	41 µM	–	–	–	–	–
O=C1c2c(O)cc(O)cc2OC[C@]12Cc1cc3c(cc12)OCO3	> 100 µM	> 100 µM	> 100 µM	> 100 µM	–	–	–	–	–
COc1ccc2c(c1OC)OC/C(=C\c1ccc(SC)cc1)C2=O	3.6 µM	11 µM	> 100 µM	–	> 100 µM	–	–	–	–
COc1cc(O)cc2c1C(=O)[C@H](Cc1ccc(O)cc1)CO2	> 100 µM	> 100 µM	> 100 µM	> 100 µM	–	–	–	–	–
O=C1/C(=C/c2ccc(O)c(O)c2)COc2cc(O)cc(O)c21	> 100 µM	> 100 µM	> 100 µM	–	> 100 µM	–	–	–	–
COc1ccc(/C=C2\COc3cc(OC(C)=O)c(O)c(O)c3C2=O)cc1OC(C)=O	16 µM	29 µM	69 µM	11 µM	–	Dose-dependent effect	–	–	–
O=C1/C(=C/c2ccc(O)cc2)COc2cc(O)cc(O)c21	60 µM	> 100 µM	> 100 µM	–	> 100 µM	–	–	–	–
COc1ccc(/C=C2\COc3c(OC)c(O)cc(O)c3C2=O)cc1	> 100 µM	> 100 µM	> 100 µM	–	> 100 µM	–	–	–	–
CCOc1ccc(C(=O)/C=C/c2ccc(OC)c(OC)c2)c(O)c1C	3.9 µM	> 100 µM	> 100 µM	–	> 100 µM	–	Active	–	–
O=C1c2c(O)cc(O)cc2OC[C@H]1Cc1ccc(O)c(O)c1	> 100 µM	> 100 µM	> 100 µM	> 100 µM	–	–	–	–	–
COc1cc(O)cc(OC)c1C(=O)/C=C/c1ccc(O)cc1	> 100 µM	> 100 µM	–	> 100 µM	–	–	–	–	–
CC(=O)Oc1cc(O)cc2c1C(=O)/C(=C/c1ccc(O)c(O)c1)CO2	1.4 µM	2.5 µM	> 100 µM	5 µM	–	Dose-dependent effect	–	–	–
COc1cc2c(cc1O)C[C@]21COc2cc(OC(C)=O)cc(O)c2C1=O	> 100 µM	> 100 µM	> 100 µM	> 100 µM	–	–	–	–	–
COc1cc(O)c2c(c1)OC[C@]1(Cc3c1cc(OC)c(OC)c3OC)C2=O	> 100 µM	> 100 µM	> 100 µM	> 100 µM	–	–	–	–	–
COc1c(O)cc2c(c1O)C(=O)[C@H](Cc1ccc(O)cc1)CO2	> 100 µM	> 100 µM	> 100 µM	> 100 µM	–	–	–	–	–
COc1ccc(C[C@]2(O)COc3cc(OC)cc(O)c3C2=O)cc1	64 µM	> 100 µM	> 100 µM	–	> 100 µM	–	–	–	–
COc1c(O)c(OC)c2c(c1O)OC[C@@H](Cc1ccc(O)cc1)C2=O	> 100 µM	> 100 µM	> 100 µM	–	> 100 µM	–	–	–	–
COc1c(O)cc(O)c2c1OC[C@@H](Cc1ccc(O)cc1)C2=O	64 to 100 µM	> 100 µM	> 100 µM	> 100 µM	> 100 µM	–	–	–	–
COc1ccc(/C=C2\COc3cc(OC(C)=O)cc(O)c3C2=O)cc1O	18 µM	58 µM	67 µM	26 µM	–	Dose-dependent effect	–	–	–
CC(=O)Oc1cc(C[C@H]2COc3cc(O)cc(O)c3C2=O)ccc1O	> 100 µM	> 100 µM	> 100 µM	> 100 µM	–	–	–	–	–

SMILES	GI50 [1]	GI50 at 44 h [2]	GI50 at 44 h [3]	GI50 at 44 h [4]	GI50 at 44 h [5]	inhibition [6]	inhibition [7]	inhibition [8]	inhibition [9]
COc1ccc(C[C@H]2COc3cc(OC(C)=O)cc(OC(C)=O)c3C2=O)cc1O	> 100 µM	> 100 µM	> 100 µM	92 µM	–	–	–	–	–
COc1ccc(CC2(O)COc3cc(O)cc(O)c3C2=O)cc1 (configuration not stated)	> 100 µM	> 100 µM	> 100 µM	> 100 µM	–	–	–	–	–
COc1cc(OC)c2c(c1)OC/C(=C\c1ccc(SC)cc1)C2=O	2.5 µM	2 µM	> 100 µM	–	48 µM	–	–	–	–
COc1cc2c(cc1O)[C@@]1(COc3cc(O)cc(O)c3C1=O)C2	> 100 µM	> 100 µM	> 100 µM	> 100 µM	–	–	–	–	–
O=C1CCOc2cc(O)cc(O)c21	> 100 µM	> 100 µM	> 100 µM	> 100 µM	–	–	–	–	–
COc1cc(O)cc2c1C(=O)/C(=C/c1ccc(O)c(O)c1)CO2	> 100 µM	> 100 µM	> 100 µM	> 100 µM	–	–	–	–	–
COc1cc(O)cc2c1C(=O)[C@H](Cc1ccc(O)c(O)c1)CO2	> 100 µM	25 µM	> 100 µM	14 µM	–	–	–	–	–
O=C1c2c(O)cc(O)cc2OC[C@H]1Cc1ccc(O)cc1	> 100 µM	> 100 µM	> 100 µM	> 100 µM	–	–	–	–	–
COc1ccc(/C=C2\COc3cc(OC)c(OC)c(OC)c3C2=O)cc1O	2.2 µM	23 µM	8.2 µM	–	1.3 µM	–	–	–	–
COc1ccc(C[C@@H]2COc3cc(OC)c(OC)c(OC)c3C2=O)cc1O	0.035 µM	85 µM	> 100 µM	–	> 100 µM	–	–	Active	–
COc1ccc(C[C@]2(O)COc3cc(O)cc(O)c3C2=O)cc1	74 µM	> 100 µM	> 100 µM	–	> 100 µM	–	–	–	–
COc1ccc(CC2COc3cc(OC)c(OC)c(OC)c3C2)cc1O (racemic)	0.00023 µM	18 µM	52 µM	–	0.00034 µM	–	–	–	Active
COc1c(O)cc2c(c1O)C(=O)[C@H](Cc1ccc(O)c(O)c1)CO2	> 100 µM	> 100 µM	> 100 µM	–	> 100 µM	–	–	–	–
COc1ccc(C[C@@H]2COc3c(OC)c(O)cc(O)c3C2=O)cc1	> 100 µM	> 100 µM	> 100 µM	–	> 100 µM	–	–	–	–
COc1ccc(C[C@@H]2COc3cc(O)cc(O)c3C2=O)cc1	> 100 µM	> 100 µM	> 100 µM	> 100 µM	–	–	–	–	–
O=Cc1ccc(O)cc1 [4-HYDROXYBENZALDEHYDE]	> 100 µM	> 100 µM	> 100 µM	> 100 µM	–	–	–	–	–
COc1c(O)cc(O)c2c1OC/C(=C\c1ccc(O)cc1)C2=O	40 µM	> 100 µM	> 100 µM	> 100 µM	–	–	–	–	–
COc1cc2c(c(OC)c1OC)C(=O)/C(=C/c1ccc(Cl)c(O)c1)CO2	0.11 µM	13 µM	3.6 µM	–	0.73 µM	–	–	–	–
COc1ccc(/C=C2\COc3cc(OC)c(OC)c(O)c3C2=O)cc1O	0.26 µM	2.4 µM	> 100 µM	–	4.8 µM	–	Active	–	–
COc1ccc(CC2COc3cc(OC)c(OC)c(OC)c3C2=O)cc1O (racemic)	0.21 µM	> 100 µM	> 100 µM	–	> 100 µM	–	–	–	–
COc1c(O)cc2c(c1O)C(=O)/C(=C/c1ccc(O)c(O)c1)CO2	> 100 µM	> 100 µM	> 100 µM	–	> 100 µM	–	–	–	–
COc1cc2c(cc1O)C[C@]21COc2cc(OC(C)=O)cc(OC(C)=O)c2C1=O	> 100 µM	> 100 µM	> 100 µM	> 100 µM	–	–	–	–	–
